Published values from different studies.
Compare with care: the assays were run in different laboratories.

| SMILES | assay | system | setting | measurement | value |
| --- | --- | --- | --- | --- | --- |
| NCCOCC(=O)N1CCCC(C(=O)NCc2nc(-c3ccc(-c4ccc(F)cc4)cc3)cs2)C1 (stereo not drawn) |  | rat, plasma | intravenous, 1 mg/kg | Vd | 26 L/kg |
| Cl.Cn1c(=O)n(CCCCN2CCC3(CC2)OCc2ccccc23)c2ccccc21 |  | male Sprague-Dawley rat, plasma | intravenous, 5 mg/kg | Vd | 8.4 L/kg |
| Cc1[nH]c(C)c(S(=O)(=O)Nc2ccc(S(=O)(=O)F)c(Cl)c2)c1C(=O)N1CCC(F)(F)C1 | metabolic stability | mouse, liver microsomes |  | microsomal CLint | 21.8 µL/min/mg |
| O=C1NC2(CCC2)C(=O)N1c1ccc(F)c(C(F)(F)F)c1 | metabolic stability | mouse, liver microsomes |  | microsomal CLint | 42 µL/min/mg |
| Cc1[nH]c(C)c(S(=O)(=O)Nc2ccc(S(F)(F)(F)(F)F)c(Cl)c2)c1C(=O)N1CCC(F)(F)C1 | metabolic stability | mouse, liver microsomes |  | microsomal CLint | 25.4 µL/min/mg |
| CC(C)CC(=O)OC[C@H]1O[C@@](C#N)(c2ccc3c(N)ncnn23)[C@H](O)[C@@H]1O | metabolic stability | mouse, hepatocytes | 5 µM | hepatocyte CLint | > 318 µL/min/10⁶ cells |
| C/C=C1/CN2CC[C@@]34c5cc(O)ccc5N(C)[C@]35OC[C@@]4(C(=O)OC)[C@H]1C[C@H]25 |  | male Sprague-Dawley rat, plasma | intravenous, 1 mg/kg | Vd | 10.2 L/kg |
| CC1(CC(F)(F)F)NC(=O)N(c2ccc(F)c(C(F)(F)F)c2)C1=O (stereo not drawn) | metabolic stability | mouse, liver microsomes |  | microsomal CLint | < 7 µL/min/mg |
| CC[C@H](C)CCCCC(=O)N[C@@H](CCN)C(=O)N[C@H](C(=O)N[C@@H](CCN)C(=O)N[C@H]1CCNC(=O)[C@H]([C@@H](C)O)NC(=O)[C@H](CCN)NC(=O)[C@H](CCN)NC(=O)[C@H](CC(C)C)NC(=O)[C@@H](CC(C)C)NC(=O)[C@H](CCN)NC1=O)[C@@H](C)O |  | male Sprague-Dawley rat, plasma | intravenous, 5 mg/kg | Vd | 0.736 L/kg |
